Data taken from ChEMBL document CHEMBL4014309, “Development of an Acrylate Derivative Targeting the NLRP3 Inflammasome for the Treatment of Inflammatory Bowel Disease” (J Med Chem, 2017).
The source made the active and inactive calls. The rule behind the calls is not given here.

Legend:
[1] = Cysteamine reactivity in PBS assessed as free compound level at pH 7.4 measured after 4 hrs by DTNB reagent based RP-UHPLC analysis
In short: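 The compound was reacted with excess cysteamine in pH 7.4 phosphate buffer with CH3CN cosolvent at 37 °C. Remaining compound was followed by UHPLC over 4 h, sampled at 30 min, 60 min and 4 h, and expressed as percent of starting concentration.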

[2] = Cytotoxicity against human THP1 cells assessed as reduction in cell viability after 72 hrs by MTT assay; assay type: cell-based; settings: THP-1 cells, read-out: TC50
In short: (§1)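 Human THP-1 cells were exposed to 0.1–100 µM for 72 h, and viability was read by MTT. TC50 is the concentration that cuts viability by 50%; percent viable cells at 100 µM is also reported. Mean ± SEM of ≥3 experiments.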

[3] = Cytotoxicity against human THP1 cells assessed as cell viability at 100 uM after 72 hrs by MTT assay; assay type: cell-based; settings: THP-1 cells, read-out: Activity; in short: as §1
[4] = target: NACHT, LRR and PYD domains-containing protein 3 (Homo sapiens) (UniProt Q96P20); assay: Inhibition of recombinant human NLRP3 ATPase assessed as hydrolysis of ATP at 50 uM preincubated for 15 mins followed by addition of ATP measured after 40 mins by ADP-Glo assay
Chain of NACHT, LRR and PYD domains-containing protein 3 (Homo sapiens) (Q96P20 whole entry, the tested form may be a part): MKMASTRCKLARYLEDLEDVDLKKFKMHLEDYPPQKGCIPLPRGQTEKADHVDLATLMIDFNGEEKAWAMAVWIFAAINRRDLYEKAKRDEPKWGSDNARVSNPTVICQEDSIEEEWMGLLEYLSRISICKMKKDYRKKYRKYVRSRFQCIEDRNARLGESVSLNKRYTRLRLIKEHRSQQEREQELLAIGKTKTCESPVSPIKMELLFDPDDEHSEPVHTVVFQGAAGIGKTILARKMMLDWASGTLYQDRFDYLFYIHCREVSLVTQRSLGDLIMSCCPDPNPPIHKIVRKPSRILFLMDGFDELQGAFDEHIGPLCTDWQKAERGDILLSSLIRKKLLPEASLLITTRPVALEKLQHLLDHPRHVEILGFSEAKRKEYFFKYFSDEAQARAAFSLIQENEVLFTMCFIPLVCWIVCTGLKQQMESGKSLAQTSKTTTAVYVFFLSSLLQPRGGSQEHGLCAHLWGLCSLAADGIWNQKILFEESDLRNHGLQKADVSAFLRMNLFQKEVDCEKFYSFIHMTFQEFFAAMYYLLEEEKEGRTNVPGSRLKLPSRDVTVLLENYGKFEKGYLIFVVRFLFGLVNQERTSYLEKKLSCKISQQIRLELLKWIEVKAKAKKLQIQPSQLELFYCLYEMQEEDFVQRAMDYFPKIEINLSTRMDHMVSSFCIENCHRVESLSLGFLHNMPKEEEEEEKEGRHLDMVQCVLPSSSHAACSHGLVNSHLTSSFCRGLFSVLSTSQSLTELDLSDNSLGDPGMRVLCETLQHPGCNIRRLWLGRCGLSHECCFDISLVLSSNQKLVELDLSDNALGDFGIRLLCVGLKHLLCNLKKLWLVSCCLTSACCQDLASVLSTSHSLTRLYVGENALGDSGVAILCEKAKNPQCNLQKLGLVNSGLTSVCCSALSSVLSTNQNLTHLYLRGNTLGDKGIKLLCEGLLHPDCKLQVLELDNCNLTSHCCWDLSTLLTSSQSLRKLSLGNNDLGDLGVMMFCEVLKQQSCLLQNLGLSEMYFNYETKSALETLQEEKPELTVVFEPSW
In short: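 Human recombinant NLRP3 (0.105 µg) in 20 mM Tris-HCl pH 7.8, 133 mM NaCl, 20 mM MgCl2, 3 mM KCl, 0.56 mM EDTA, 0.5% DMSO. Compound (100 or 50 µM) was preincubated 15 min at 37 °C, then ATP (250 µM) was added for 40 min at 37 °C. ADP was read by ADP-Glo luminescence. Result is % inhibition vs vehicle; mean ± SEM, ≥3 experiments.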

[5] = target: NACHT, LRR and PYD domains-containing protein 3 (Mus musculus) (UniProt Q8R4B8); assay: Inhibition of NLRP3 inflammasome in LPS-primed C57BL/6 mouse bone marrow derived macrophages assessed as reduction in ATP-induced caspase-1 activation at 10 to 100 uM preincubated for 1 hr followed by stimulation with ATP measured after 30 mins by Western blot analysis
Chain of NACHT, LRR and PYD domains-containing protein 3 (Mus musculus) (Q8R4B8 whole entry, the tested form may be a part): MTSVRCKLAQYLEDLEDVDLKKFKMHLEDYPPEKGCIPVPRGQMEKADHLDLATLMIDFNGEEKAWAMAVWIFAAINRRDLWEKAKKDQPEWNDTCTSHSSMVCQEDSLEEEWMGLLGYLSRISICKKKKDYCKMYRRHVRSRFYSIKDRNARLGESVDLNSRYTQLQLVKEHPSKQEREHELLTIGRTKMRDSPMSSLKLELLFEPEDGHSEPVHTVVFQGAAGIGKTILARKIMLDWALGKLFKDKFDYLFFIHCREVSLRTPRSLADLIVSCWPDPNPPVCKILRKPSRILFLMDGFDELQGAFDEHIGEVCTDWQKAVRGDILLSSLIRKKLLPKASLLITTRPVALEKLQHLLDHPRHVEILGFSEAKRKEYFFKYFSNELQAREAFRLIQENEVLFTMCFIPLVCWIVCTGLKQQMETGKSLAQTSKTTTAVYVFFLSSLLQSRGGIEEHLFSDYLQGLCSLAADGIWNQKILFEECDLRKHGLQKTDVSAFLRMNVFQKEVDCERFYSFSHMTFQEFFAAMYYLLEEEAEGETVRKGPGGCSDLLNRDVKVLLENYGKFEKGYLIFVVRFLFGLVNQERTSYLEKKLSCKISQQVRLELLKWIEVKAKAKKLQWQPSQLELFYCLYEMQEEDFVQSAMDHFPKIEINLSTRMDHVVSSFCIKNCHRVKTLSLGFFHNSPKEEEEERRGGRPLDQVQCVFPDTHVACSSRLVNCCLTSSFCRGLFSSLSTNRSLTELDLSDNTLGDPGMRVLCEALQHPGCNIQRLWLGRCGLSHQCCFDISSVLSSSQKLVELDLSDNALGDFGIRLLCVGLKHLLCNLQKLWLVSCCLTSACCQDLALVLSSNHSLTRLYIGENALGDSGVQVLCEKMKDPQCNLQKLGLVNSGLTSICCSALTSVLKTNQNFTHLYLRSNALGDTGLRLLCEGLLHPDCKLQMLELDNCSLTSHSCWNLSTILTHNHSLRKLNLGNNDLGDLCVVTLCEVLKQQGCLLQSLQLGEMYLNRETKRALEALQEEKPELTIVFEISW

[6] = organism: Mus musculus; assay: Inhibition of NF-kB signaling pathway in C57BL/6 mouse bone marrow derived macrophages assessed as reduction in LPS-induced TNFalpha gene expression at 10 to 100 uM preincubated for 30 mins followed by LPS stimulation measured after 4 hrs by qRT-PCR analysis
In short: (§2)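 C57BL/6 bone marrow macrophages, differentiated with 20% L-cell medium, were preincubated with compound for 30 min. They were then left untreated or given LPS (1 ng/mL, 4 h). Tnfa, Il6 and Il1b expression was measured by quantitative RT-PCR as 2^-ΔΔCt.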

[7] = target: NACHT, LRR and PYD domains-containing protein 3 (Mus musculus) (UniProt Q8R4B8); assay: Inhibition of NLRP3 in C57BL/6 mouse bone marrow derived macrophages assessed as reduction in LPS-induced IL-1beta gene expression at 10 to 100 uM preincubated for 30 mins followed by LPS stimulation measured after 4 hrs by qRT-PCR analysis; in short: as §2
[8] = target: NACHT, LRR and PYD domains-containing protein 3 (Homo sapiens) (UniProt Q96P20); assay: Inhibition of recombinant YFP-tagged NLRP3 (unknown origin) expressed in HEK293 cells co-expressing luciferase at 10 to 100 uM after 24 hrs by BRET assay; assay type: cell-based
In short: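 HEK293 cells stably expressing YFP-NLRP3-Luc were grown in DMEM with 10% FCS, plated on poly-L-lysine, and exposed to compound or vehicle (15 h per methods; 24 h per figure legend). Cells were washed, then BRET was read after adding coelenterazine-H (5 µM). Kinetics used nigericin (10 µM) in vehicle or high-K+ (140 mM) buffer. Slopes of three phases were taken; mean ± SEM, n = 5–12.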

[9] = tested on: HEK293; assay: Cytotoxicity against HEK293 cells assessed as extracellular LDH level at 10 to 100 uM after 24 hrs; assay type: cell-based; settings: human, hek293, 24 h
[10] = Stability of the compound in simulated gastric fluid at 1.56 mg as suspension in olive oil and pH 2 after 2 hrs by UHPLC-MS analysis
In short: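 1.56 mg suspended in 100 µL olive oil, mixed with 100 µL SGF (pH 2, pepsin 3.2 mg/mL) for 2 h at 37 °C with shaking. Then 200 µL SIF (pH 7, pancreatin 2 mg/mL) was added for a further 2 h. Dedicated samples at 0, 30, 60 and 120 min were extracted with acetonitrile and analysed by UHPLC-MS. ≥3 repeats.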

[11] = tested on: Rattus norvegicus; assay: (§3) Antiinflammatory activity in DNBS-induced Sprague-Dawley rat colitis model assessed as body weight recovery at 12.5 to 50 mg/kg/day, ig administered as suspension in olive oil for 6 days simulatneously with 6 days of DNBS-challenge measured daily during compound dosing; assay type: functional, organism-based
In short: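 Colitis was induced with intrarectal DNBS (15 mg in 0.25 mL 50% ethanol). Intragastric treatment ran 6 days from the day of induction: 1 mg/kg/day in 1% methylcellulose, or 12.5–50 mg/kg/day in olive oil. Body weight change (g) was recorded at the end of treatment, mean ± SEM, n = 10.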

[12] = tested on: Rattus norvegicus; assay: as §3, with “reduction in DNBS-induced spleen” for “body”, “increase by measuring increase in spleen weight” for “recovery”, “12.5” for “12.5 to 50”, “dosing (reference value: 39.3%)” for “dosing”; assay type: functional; design: scale not given: the % may be the effect or the level left
In short: (§4)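 Spleen weight was used as an index of systemic inflammation. Rats had intrarectal DNBS (15 mg/0.25 mL 50% ethanol) and 6 days of intragastric dosing: 1 mg/kg/day in 1% methylcellulose, or 12.5–50 mg/kg/day in 0.2 mL olive oil. The spleen was weighed at sacrifice and expressed as percent increase versus control, n = 10.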

[13] = tested on: Rattus norvegicus; assay: as §3, with “reduction in DNBS-induced spleen” for “body”, “increase by measuring increase in spleen weight” for “recovery”, “25” for “12.5 to 50”, “dosing (reference value: 39.3%)” for “dosing”; assay type: functional; design: scale not given: the % may be the effect or the level left; in short: as §4
[14] = tested on: Rattus norvegicus; assay: Antiinflammatory activity in DNBS-induced Sprague-Dawley rat colitis model assessed as attenuation of DNBS-induced decrease in colonic length administered ig as suspension in olive oil for 6 days simulatneously with 6 days of DNBS-challenge; assay type: functional
[15] = tested on: Rattus norvegicus; assay: Antiinflammatory activity in DNBS-induced Sprague-Dawley rat colitis model assessed as DNBS-induced macroscopic damage score at 50 mg/kg/day, ig administered as suspension in olive oil for 6 days simulatneously with 6 days of DNBS-challenge (reference value: 8.6 +/- 0.6); assay type: functional
[16] = tested on: Rattus norvegicus; assay: Anti-inflammatory activity in DNBS-induced Sprague-Dawley rat colitis model assessed as DNBS-induced IL-1beta levels in colon at 25 mg/kg/day, ig for 6 days simulatneously with 6 days of DNBS-challenge by ELISA (reference value: 22.3 +/- 2.9 ng/mg); assay type: functional
[17] = tested on: Rattus norvegicus; assay: Anti-inflammatory activity in DNBS-induced Sprague-Dawley rat colitis model assessed as DNBS-induced TNFalpha levels in colon at 12.5 mg/kg/day, ig for 6 days simulatneously with 6 days of DNBS-challenge by ELISA (reference value: 5.9 +/- 0.6 pg/mg); assay type: functional
[18] = tested on: Rattus norvegicus; assay: Anti-inflammatory activity in DNBS-induced Sprague-Dawley rat colitis model assessed as DNBS-induced TNFalpha levels in colon at 50 mg/kg/day, ig for 6 days simulatneously with 6 days of DNBS-challenge by ELISA (reference value: 5.9 +/- 0.6 pg/mg); assay type: functional

SMILES: C=C(Cc1ccccc1Cl)C(=O)OCC
- Stability [1]: 77.5%
- CC50 at 72 h [2]: > 100 µM
- viability at 72 h, 100 µM [3]: 96.6%
- inhibition [4]: 29%
- inhibition [5]: Active
- inhibition [6]: Active
- inhibition [7]: Active
- inhibition [8]: Active
- Activity [9]: Non-Toxic
- Stability [10]: > 99.5%
- Activity [11]: Active
- Activity [12]: 2.2%
- Activity [13]: 4.3%
- Activity [14]: Dose-dependent effect
- Activity_index [15]: 2.8
- Activity [16]: 12.8 ng/mg
- Activity [17]: 3.5 pg/mg
- Activity [18]: 2.7 pg/mg
